Data set [1] relates to FcεRI expression by LAD2 mast cells. Briefly: FcεRI surface expression by flow cytometry, LAD2 mast cells. The class given is cell-based, human. To be noted: for Effect of antagonist on SP-mediated downregulation of FcεRI: LAD2, antagonist 0.1 μM 30 min pretreatment. Background: In flow cytometry, cells or beads pass a laser one at a time.
In data set [2] the test system is LAD2 mast cells. Briefly: Degranulation assay. Format: cell-based, human.
For data set [3], the system named is LAD2 mast cells. Conditions: ref Kulka et al., 2008; cited from earlier work.
In data set [4] the test system is CysLT production by LAD2 mast cells. Kind of data set: ELISA for CysLT production. Format: cell-based, human. To be noted: for Effect of SP on CysLT production: LAD2, SP 10 μg/ml, anti-IgE 3 h. Background: In an ELISA, binding on a coated surface is turned into a signal by an enzyme label.
The test system of data set [5] is IgE binding by LAD2 mast cells. Kind of data set: Cell surface IgE binding by flow cytometry. The class given is cell-based, human. To be noted: SP 24 h, sensitized with IgE 1-100 ng/ml 30 min, anti-IgE FITC, n=5. In outline:
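LAD2 human mast cells (StemPro-34 SFM, 10 ng/ml SCF) were incubated 24 h with SP, then sensitized for 30 min with IgE at 1-100 ng/ml. Bound IgE was stained with anti-IgE-FITC (5 μg/ml) for 30 min on ice and read by flow cytometry as MFI.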

Data set [6] deals with FcεRI α, β and γ subunit mRNA in LAD2 mast cells. Briefly: Quantitative real-time PCR of FcεRI α, β and γ subunit mRNA. The class given is cell-based, human. Conditions: LAD2, 1 μg/ml SP, after at least 8 h of incubation, vs untreated control, n=3. The gist of the method:
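LAD2 cells received 1 μg/ml SP or PBS for varying times. Total RNA was column-isolated, and 5 μg was reverse-transcribed with random hexamers. Real-time PCR used 50 ng cDNA per reaction, run in triplicate for 40 cycles. Subunit mRNA was normalized to GAPDH and expressed as percent of PBS-treated cells at each time point. n=3.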
(In qPCR the cycle at which signal appears reflects the starting amount.)

A further data set deals with mast cell tryptase. Briefly: Tryptase activity assay. Format: biochemical, human. To be noted: supernatants of SP-activated LAD2, BAPNA substrate, n=3. In outline: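 Washed LAD2 cells were left untreated or activated with SP (1 μg/ml) for 3 h. Cell-free supernatants were exposed to SBTI for 30 min, then mixed with 0.8 mM BAPNA solution in 0.1 M Tris/1 M glycerol, pH 7.8, and incubated 4 h at 37 °C. Nitroaniline was read at 410 nm. Activity was expressed relative to supernatants from SP-stimulated cells without inhibitor. n=3.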

Entries after “also recorded” stand apart in the source; their conditions may differ. Like-named read-outs stand apart in the source and are kept apart here.

Turning to `O=C(O)CN(CCN(CC(=O)O)CC(=O)O)CC(=O)O` [EDTA], in data set [1], the “Effect on SP-mediated downregulation of FcεRI” value is recorded as “blocked the SP-mediated downregulation of FcεRI”. Besides, the “Effect on SP-induced degranulation” value with LAD2 mast cells [2] is reported as “blocked SP-induced degranulation”.
Take Pertussis toxin: the “Effect on SP-mediated downregulation of FcεRI” value in data set [1] (Pertussis toxin pretreatment 2 h, then 1 μg/ml SP 24 h, n=3) is “selectively blocked SP-mediated downregulation of FcεRI”.
For the molecule SP(4–11) [SP(4–11) [D-Pro4 D-Trp7.9]], the “Concentration that blocked the SP-mediated downregulation of FcεRI expression” value in data set [1] (LAD2, 30 min pretreatment, then 1 μg/ml SP 24 h) is 0.1 µM. The “Effect of antagonist on SP-mediated downregulation of FcεRI” value in data set [1] (then 1 μg/ml SP 24 h) is given as “blocked SP-mediated downregulation of FcεRI expression”. Further, in data set [1] (discussion statement), the “Concentration at which SP(4–11) abrogated the SP effect on FcεRI expression” value was determined as 1 µg/mL.
On to spantide I, for which, in the data set on LAD2 mast cells [3], the “Effect on SP-mediated degranulation in mast cells” value is “fails to inhibit SP-mediated degranulation”. Moreover, in data set [1] (then 1 μg/ml SP 24 h), the “Effect of antagonist on SP-mediated downregulation of FcεRI” value is “did not have any effect”.
For substance P [SP], the “Effect of SP on CysLT production” value in data set [4] (sensitized with 50 ng/ml IgE) is reported as “significantly inhibited CysLT production”. Further, in data set [4] (sensitized with 100 ng/ml IgE), the “Effect of SP on CysLT production” value was “did not significantly affect CysLT production”. Also, the “Effect of SP pretreatment on IgE/anti-IgE-induced CysLT production” value in data set [4] (LAD2, SP 24 h, sensitized with IgE, activated with anti-IgE 3 h, ELISA, n=3) is “significantly less CysLT”. Further, the “Direct activation of CysLT production” value in data set [4] (mast cells, SP alone) is “does not activate mast cells to produce cysteinyl leukotrienes”. For the same molecule, the “IgE binding of SP-treated LAD2 vs untreated controls” value in data set [5] is recorded as “bound less IgE”. In addition, in data set [1] (LAD2 (discussion statement)), the “Lowest SP concentration leading to clear down-regulation of FcεRI” value is 1 µM and the “Time within which SP reduced IgE receptors” value is ≤ 30 min. Besides, the “Downregulation of FcεRI expression” value in data set [1] (LAD2, 1 μg/ml SP, 24 h) is “approximately 30%”. Moreover, the “Reduction of FcεRI expression” value in data set [1] (LAD2, 10 μg/ml SP (highest concentration tested), 24 h) is listed as ~70%. Moreover, in data set [1] (LAD2, 10 μg/ml SP, 2 h), the “Reduction in FcεRI protein expression compared to untreated cells” value was found to be 50%. Also, the “IC50 of SP for downregulation of FcεRI surface expression” value in data set [1] (LAD2, in the absence of IgE, SP 24 h, flow cytometry, n=3) stood at 5.2 µg/mL. In the data set with human mast cells, the “Effect on mast cell viability” value is “no effect on mast cell viability”. Besides, the “Effect on expression of FcεRI α, β and γ subunit mRNA” value in data set [6] was “significantly inhibited”.
For vasoactive intestinal peptide [VIP], the “Effect on mast cell viability” value in the data set with human mast cells was “no effect on mast cell viability”.

B1: soybean trypsin inhibitor (protein, UniProt P01070 25-205, looked up)
Trypsin inhibitor A: DFVLDNEGNPLENGGTYYILSDITAFGGIRAAPTGNERCPLTVVQSRNELDKGIGTIISSPYRIRFIAEGHPLSLKFDSFAVIMLCVGIPTEWSVVEDLPEGPAVKIGENKDAMDGWFRLERVSDDEFNNYKLVFCPQQAEDDKCGDIGISIDHDDGTRRLVVSKNKPLVVQFQKLDKESL
On to B1, for which the “Effect on activity of tryptase released by SP activation” value in the data set with mast cell tryptase was “able to block the activity of tryptase; also recorded: completely blocked the proteolytic activity of tryptase”. In addition, the “Effect on SP-mediated downregulation of FcεRI” value in data set [1] (LAD2, 100 μg/ml SBTI five minutes prior to 1 or 10 μg/ml SP, 24 h) is on record as “did not affect SP-mediated downregulation of FcεRI”. The “Effect on SP-induced degranulation” value in the data set with LAD2 mast cells [2] (LAD2, pretreatment before activation with SP, β-hexosaminidase release) is on record as “did not affect LAD2 cell degranulation”.

The values above are taken from article PMC3712287 (Journal of neuroimmunology, 2010).
